Calls of active or inactive are those of the source. The rule behind the calls is not given here.
Key:
A549 = assay: Cytotoxicity against human A549 cells assessed as cell growth inhibition after 3 days by MTT assay; format: functional, cell-based; conditions: A549, 72 h
In short: (§1)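 Cells grown in RPMI-1640 with 10% FBS, penicillin 100 U/mL and streptomycin, 37 °C, 5% CO2. Exponential-phase cells seeded at 5 × 10⁴–1 × 10⁵ cells/mL, grown overnight, then treated with DMSO-predissolved compounds for 3 days. Medium replaced by MTT for 4 h at 37 °C; formazan dissolved in SDS/DMF/water/acetic acid buffer (pH 4.7); absorbance read at 570 nm. At least three independent experiments.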

HCT-116 [1] = assay: Cytotoxicity against human HCT116 cells assessed as cell growth inhibition after 3 days by MTT assay; format: functional, cell-based; conditions: HCT-116, 72 h; in short: as §1
HepG2 = assay: Cytotoxicity against human HepG2 cells assessed as cell growth inhibition after 3 days by MTT assay; format: functional, cell-based; conditions: HepG2, 72 h; in short: as §1
[2] = target: DNA topoisomerase 2-alpha (Homo sapiens) (UniProt P11388); assay: Inhibition human topoisomerase 2 kDNA decatenation activity at 200 uM
HCT-116 [3] = assay: Cell cycle arrest in human HCT116 cells assessed as accumulation at G1 phase at 10 uM after 24 hrs using propidium iodide by fluorescence flow cytometry; format: functional
In short: (§2)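 HCT-116 cells incubated 24 h with test agent at […], stained with propidium iodide; DNA content analysed by fluorescence flow cytometry to give percentage of cells per cell-cycle phase. Values are means of at least three independent experiments.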

HCT-116 [4] = assay: Cell cycle arrest in human HCT116 cells assessed as accumulation at G1 phase at 1.25 uM after 24 hrs using propidium iodide by fluorescence flow cytometry; format: functional; in short: as §2
HCT-116 [5] = assay: Cell cycle arrest in human HCT116 cells assessed as accumulation at sub G1 phase at 1.25 uM after 24 hrs using propidium iodide by fluorescence flow cytometry; format: functional; in short: as §2
HCT-116 [6] = assay: Cell cycle arrest in human HCT116 cells assessed as accumulation at sub G1 phase at 10 uM after 24 hrs using propidium iodide by fluorescence flow cytometry; format: functional; in short: as §2
HCT-116 [7] = assay: Cell cycle arrest in human HCT116 cells assessed as accumulation at S phase at 10 uM after 24 hrs using propidium iodide by fluorescence flow cytometry; format: functional; in short: as §2
HCT-116 [8] = assay: Cell cycle arrest in human HCT116 cells assessed as accumulation at G1 phase at 5 uM after 24 hrs using propidium iodide by fluorescence flow cytometry; format: functional; in short: as §2
HCT-116 [9] = assay: Cell cycle arrest in human HCT116 cells assessed as accumulation at G1 phase at 2.5 uM after 24 hrs using propidium iodide by fluorescence flow cytometry; format: functional; in short: as §2
HCT-116 [10] = assay: Cell cycle arrest in human HCT116 cells assessed as accumulation at S phase at 1.25 uM after 24 hrs using propidium iodide by fluorescence flow cytometry; format: functional; in short: as §2
HCT-116 [11] = assay: Cell cycle arrest in human HCT116 cells assessed as accumulation at sub G1 phase at 5 uM after 24 hrs using propidium iodide by fluorescence flow cytometry; format: functional; in short: as §2
HCT-116 [12] = assay: Cell cycle arrest in human HCT116 cells assessed as accumulation at G2/M phase at 10 uM after 24 hrs using propidium iodide by fluorescence flow cytometry; format: functional; in short: as §2
HCT-116 [13] = assay: Cell cycle arrest in human HCT116 cells assessed as accumulation at G2/M phase at 5 uM after 24 hrs using propidium iodide by fluorescence flow cytometry; format: functional; in short: as §2
HCT-116 [14] = assay: Cell cycle arrest in human HCT116 cells assessed as accumulation at S phase at 2.5 uM after 24 hrs using propidium iodide by fluorescence flow cytometry; format: functional; in short: as §2
HCT-116 [15] = assay: Cell cycle arrest in human HCT116 cells assessed as accumulation at S phase at 5 uM after 24 hrs using propidium iodide by fluorescence flow cytometry; format: functional; in short: as §2
HCT-116 [16] = assay: Cell cycle arrest in human HCT116 cells assessed as accumulation at G2/M phase at 1.25 uM after 24 hrs using propidium iodide by fluorescence flow cytometry; format: functional; in short: as §2
HCT-116 [17] = assay: Cell cycle arrest in human HCT116 cells assessed as accumulation at G2/M phase at 2.5 uM after 24 hrs using propidium iodide by fluorescence flow cytometry; format: functional; in short: as §2
HCT-116 [18] = assay: Cell cycle arrest in human HCT116 cells assessed as accumulation at sub G1 phase at 2.5 uM after 24 hrs using propidium iodide by fluorescence flow cytometry; format: functional; in short: as §2

Chain of DNA topoisomerase 2-alpha (Homo sapiens) (P11388 whole entry): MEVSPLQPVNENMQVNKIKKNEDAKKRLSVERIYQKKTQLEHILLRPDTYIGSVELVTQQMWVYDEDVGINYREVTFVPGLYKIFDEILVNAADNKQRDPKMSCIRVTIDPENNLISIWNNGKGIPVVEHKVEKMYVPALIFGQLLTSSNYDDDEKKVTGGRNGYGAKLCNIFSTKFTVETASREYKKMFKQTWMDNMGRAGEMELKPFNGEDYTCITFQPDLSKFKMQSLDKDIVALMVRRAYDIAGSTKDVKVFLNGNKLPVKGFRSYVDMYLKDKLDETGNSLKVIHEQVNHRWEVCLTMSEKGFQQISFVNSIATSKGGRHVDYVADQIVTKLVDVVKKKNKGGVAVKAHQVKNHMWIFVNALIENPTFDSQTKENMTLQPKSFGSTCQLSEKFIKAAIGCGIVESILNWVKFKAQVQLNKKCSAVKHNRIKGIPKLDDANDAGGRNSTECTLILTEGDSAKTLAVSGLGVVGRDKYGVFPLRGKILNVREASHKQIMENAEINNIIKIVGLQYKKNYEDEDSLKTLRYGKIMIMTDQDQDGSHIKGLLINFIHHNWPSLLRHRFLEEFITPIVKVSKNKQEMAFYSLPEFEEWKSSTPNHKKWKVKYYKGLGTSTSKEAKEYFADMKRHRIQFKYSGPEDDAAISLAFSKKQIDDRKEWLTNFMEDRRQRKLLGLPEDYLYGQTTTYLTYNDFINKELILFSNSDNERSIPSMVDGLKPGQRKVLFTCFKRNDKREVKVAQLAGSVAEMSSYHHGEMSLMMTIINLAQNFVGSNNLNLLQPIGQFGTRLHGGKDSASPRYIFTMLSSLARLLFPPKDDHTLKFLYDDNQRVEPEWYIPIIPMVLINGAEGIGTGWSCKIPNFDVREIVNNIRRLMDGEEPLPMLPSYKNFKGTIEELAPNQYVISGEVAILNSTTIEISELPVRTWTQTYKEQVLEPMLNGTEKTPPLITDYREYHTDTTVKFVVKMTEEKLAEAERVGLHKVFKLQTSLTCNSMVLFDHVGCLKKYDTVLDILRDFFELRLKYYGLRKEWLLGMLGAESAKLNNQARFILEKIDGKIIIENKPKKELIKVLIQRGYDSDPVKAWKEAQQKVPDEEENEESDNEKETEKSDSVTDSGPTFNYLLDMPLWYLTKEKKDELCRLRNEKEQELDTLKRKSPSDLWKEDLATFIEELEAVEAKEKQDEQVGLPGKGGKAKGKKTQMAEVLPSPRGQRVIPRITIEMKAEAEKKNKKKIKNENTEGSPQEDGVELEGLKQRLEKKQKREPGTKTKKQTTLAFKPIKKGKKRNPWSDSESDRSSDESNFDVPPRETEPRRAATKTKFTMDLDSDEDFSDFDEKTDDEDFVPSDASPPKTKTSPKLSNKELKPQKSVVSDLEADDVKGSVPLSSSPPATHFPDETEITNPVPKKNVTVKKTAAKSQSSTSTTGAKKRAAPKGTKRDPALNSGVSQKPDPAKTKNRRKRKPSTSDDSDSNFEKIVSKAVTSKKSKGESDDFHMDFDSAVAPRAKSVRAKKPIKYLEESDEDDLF

Work on `COc1cc([C@@H]2c3cc4c(cc3[C@@H](NC(=S)NC(=O)c3ccc(Cl)cc3)[C@H]3COC(=O)[C@H]23)OCO4)cc(OC)c1O` yielded an IC50 (A549) of 11.5 µM, an IC50 (HCT-116 [1]) of 7.2 µM and an IC50 (HepG2) of 7.6 µM.
`COc1cc([C@@H]2c3cc4c(cc3[C@@H](NC(=S)NC(=O)c3ccccc3Br)[C@H]3COC(=O)[C@H]23)OCO4)cc(OC)c1O` showed an IC50 (A549) of 11.4 µM, an IC50 (HCT-116 [1]) of 6.2 µM and an IC50 (HepG2) of 5.1 µM.
`COc1cc([C@@H]2c3cc4c(cc3[C@@H](O[C@@H]3O[C@@H]5CO[C@@H](C)O[C@H]5[C@H](O)[C@H]3O)[C@H]3COC(=O)[C@H]23)OCO4)cc(OC)c1O` [ETOPOSIDE] was tested, and the IC50 (A549) was 21.4 µM, the IC50 (HCT-116 [1]) was 13.5 µM and the IC50 (HepG2) was 4.9 µM.
Work on `COc1cc([C@@H]2c3cc4c(cc3[C@@H](N)[C@H]3COC(=O)[C@H]23)OCO4)cc(OC)c1O` yielded an IC50 (A549) of 5.2 µM, an IC50 (HCT-116 [1]) of 2.1 µM and an IC50 (HepG2) of 1.5 µM.
`COc1cc([C@@H]2c3cc4c(cc3[C@@H](NC(=S)NC(=O)c3ccccc3I)[C@H]3COC(=O)[C@H]23)OCO4)cc(OC)c1O` was tested, and the IC50 (A549) was 15.1 µM, the IC50 (HCT-116 [1]) was 6.7 µM and the inhibition [2] was “Active”. It also gave an IC50 (HepG2) of 6.7 µM.
`COc1cc([C@@H]2c3cc4c(cc3[C@@H](NC(=S)NC(=O)c3ccc(C)cc3)[C@H]3COC(=O)[C@H]23)OCO4)cc(OC)c1O` showed an IC50 (A549) of 11.3 µM, an IC50 (HCT-116 [1]) of 6.8 µM and an IC50 (HepG2) of 3 µM.
Work on `COc1cc([C@@H]2c3cc4c(cc3[C@@H](NC(=S)NC(=O)c3cccc(Cl)c3)[C@H]3COC(=O)[C@H]23)OCO4)cc(OC)c1O` yielded an IC50 (A549) of 17.9 µM, an IC50 (HCT-116 [1]) of 6.8 µM and an IC50 (HepG2) of 7.6 µM.
In the case of `COc1cc([C@@H]2c3cc4c(cc3[C@@H](NC(=S)NC(=O)c3cccc5ccccc35)[C@H]3COC(=O)[C@H]23)OCO4)cc(OC)c1O`, the IC50 (A549) is reported as 6 µM, the IC50 (HCT-116 [1]) is reported as 2.2 µM and the inhibition [2] is reported as “Active”. It also gave an IC50 (HepG2) of 18.7 µM.
`COc1cc([C@@H]2c3cc4c(cc3[C@@H](NC(=S)NC(=O)c3ccccc3Cl)[C@H]3COC(=O)[C@H]23)OCO4)cc(OC)c1O` was tested, and the IC50 (A549) was 10.3 µM, the IC50 (HCT-116 [1]) was 7.7 µM and the IC50 (HepG2) was 7.7 µM.
Compound `COc1cc([C@@H]2c3cc4c(cc3[C@@H](NC(=S)NC(=O)c3ccccc3)[C@H]3COC(=O)[C@H]23)OCO4)cc(OC)c1O` has an Activity (HCT-116 [3]) of 3.55%, an IC50 (A549) of 9.8 µM and an Activity (HCT-116 [4]) of 48.6%. For the same compound, the Activity (HCT-116 [5]) was 0%, the IC50 (HCT-116 [1]) was 6.3 µM and the Activity (HCT-116 [6]) was 0%. For the same compound, the Activity (HCT-116 [7]) was 0%, the Activity (HCT-116 [8]) was 4.23% and the inhibition [2] was “Active”. It also gave an Activity (HCT-116 [9]) of 1.8%, an Activity (HCT-116 [10]) of 8.74% and an Activity (HCT-116 [11]) of 0%. The IC50 (HepG2) was 6.1 µM, the Activity (HCT-116 [12]) was 96.45% and the Activity (HCT-116 [13]) was 95.77%. The Activity (HCT-116 [14]) was 5.09%, the Activity (HCT-116 [15]) was 0% and the Activity (HCT-116 [16]) was 42.66%. For the same compound, the Activity (HCT-116 [17]) was 93.11% and the Activity (HCT-116 [18]) was 0%.
Work on `COc1cc([C@@H]2c3cc4c(cc3[C@@H](NC(=S)NC(=O)c3ccccc3C)[C@H]3COC(=O)[C@H]23)OCO4)cc(OC)c1O` yielded an IC50 (A549) of 12.2 µM, an IC50 (HCT-116 [1]) of 4.7 µM and an IC50 (HepG2) of 5.2 µM.
Work on `COc1cc([C@@H]2c3cc4c(cc3[C@@H](NC(=S)NC(=O)c3cccc(C)c3)[C@H]3COC(=O)[C@H]23)OCO4)cc(OC)c1O` yielded an IC50 (A549) of 13.3 µM, an IC50 (HCT-116 [1]) of 5.5 µM and an IC50 (HepG2) of 4.6 µM.
`COc1cc([C@@H]2c3cc4c(cc3[C@@H](NC(=S)NC(=O)c3ccc(F)cc3)[C@H]3COC(=O)[C@H]23)OCO4)cc(OC)c1O` showed an IC50 (A549) of 10.8 µM, an IC50 (HCT-116 [1]) of 6.8 µM and an IC50 (HepG2) of 8.3 µM.

Reference: ChEMBL document CHEMBL1687881, “Synthesis and evaluation of aroylthiourea derivatives of 4-β-amino-4'-O-demethyl-4-desoxypodophyllotoxin as novel topoisomerase II inhibitors” (Eur J Med Chem, 2011)
